High-throughput results: PubChem BioAssay, Johns Hopkins Ion Channel Center
An excerpt weighted towards active compounds, which were near 3.7% of everything screened.
KCNQ1 pot = human KCNQ1 channel potentiation or activation. 310,000 compounds, 0.35% hits. B-score at 10 µM. P51787. CHO-K1 KCNQ1, thallium flux FluxOR fluorescence; stronger effect = higher value;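 active = fluorescence ratio B-score, a plate-corrected score, at least three library SD, with initial intensity B-score within 5 SD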
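Schedule – 37 °C overnight plating, 90-min dark dye load, 20-min compound pretreatment · System – stable KCNQ1 CHO-K1 line · Probe or stimulus – thallium- and potassium-containing depolarizing buffer · Measured by – kinetic FluxOR fluorescence, 10 s baseline plus 110 s post-stimulus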
hERG protect = shields human hERG channel from block by proarrhythmic agents; Q12809; CHO-hERG, FluxOR thallium flux, dofetilide IC70 present; activation (rescue from dofetilide block), less the hit threshold, % at 10 µM; 310,000 compounds, 0.51% hits; AID 1511;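 active = activation above the mean of controls blocked by dofetilide plus 5 SD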;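 also: thallium influx through hERG after potassium depolarization seen as dye fluorescence rise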
KCNK9 inh = human KCNK9 channel inhibition. HEK293 KCNK9, FluxOR thallium flux fluorescence; stronger effect = lower value. 310,000 compounds, 1.2% hits. Q9NPC2. B-score at 10 µM. AID 488922;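 active = ratio B-score over 3 SD below the library mean, with starting fluorescence within 5 SD of its mean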;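 also: negative B-score means less thallium flux so channel inhibition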
KCNK3 block = human KCNK3 channel inhibition, primary screen; O14649; CHO-KCNK3 thallium flux, FluxOR fluorescence; stronger effect = lower value; B-score at 10 µM; 340,000 compounds, 0.84% hits;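 active = B-score under library mean minus 4 SD, starting fluorescence ratio at most library mean plus 5 SD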;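 also: more negative B-score means stronger inhibition of thallium flux through KCNK3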
KCNQ1 inh = human KCNQ1 channel inhibition; P51787; CHO-K1 KCNQ1, FluxOR thallium flux fluorescence; stronger effect = higher value; B-score at 10 µM; 310,000 compounds, 1.3% hits;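 active = compounds whose thallium flux B-score, printed positive for inhibition, exceeds three library SD while starting fluorescence stays within three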;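 also: channel opened by potassium depolarization with thallium stimulus after 20 min compound exposure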
Kir21 inh = Kir2.1 (mouse) channel inhibition; P35561; HEK293-Kir2.1, FluxOR thallium flux fluorescence; stronger effect = lower value; B-score at 10 µM; 310,000 compounds, 0.85% hits; AID 1672;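 active = fluorescence ratio B-score at or below minus 3 SD of library scores, with starting-brightness B-score within 2 SD, cut at about -4.2 in these data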;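 also: channel flux triggered by added potassium and thallium sulfate stimulus; B-score of peak minus minimum fluorescence over baseline after thallium stimulus; more negative B-score means stronger Kir2.1 block with less thallium influx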
Target sequence (P35561 whole entry, looked up): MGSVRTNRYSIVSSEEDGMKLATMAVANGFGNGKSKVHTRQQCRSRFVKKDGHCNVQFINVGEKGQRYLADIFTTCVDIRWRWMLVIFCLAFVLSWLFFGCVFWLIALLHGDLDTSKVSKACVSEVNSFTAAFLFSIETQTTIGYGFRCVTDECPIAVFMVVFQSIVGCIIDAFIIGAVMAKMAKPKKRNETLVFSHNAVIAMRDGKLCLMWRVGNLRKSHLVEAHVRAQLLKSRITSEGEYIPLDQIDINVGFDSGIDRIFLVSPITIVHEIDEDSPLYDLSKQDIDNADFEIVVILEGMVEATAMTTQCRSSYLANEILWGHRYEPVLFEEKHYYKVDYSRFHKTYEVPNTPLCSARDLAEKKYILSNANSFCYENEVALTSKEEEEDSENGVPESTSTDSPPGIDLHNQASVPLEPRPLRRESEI
Each line names hits and unclear results; the compound was inactive in the other large screens.

CCn1c2ccccc2c2cc(NC(=O)c3coc(=O)c(Br)c3)ccc21	KCNK9 inh -8.81 (no result: KCNK3 block)
O=C(c1cc(F)ccc1F)C1CCCN(Cc2cccn2-c2ccccn2)C1 (configuration not stated)	none
CCOc1ccc2ccccc2c1C1NC(=O)NC(C)=C1C(=O)OCCOC (configuration not stated)	none
CCOC(=O)c1oc2ccc(S(=O)(=O)n3nc(-c4ccc(OC)cc4)cc3N)cc2c1C	KCNQ1 pot 9
Cc1ccccc1-c1cc(C(=O)Nc2sc(C(=O)OC(C)C)c(C)c2C#N)c2ccccc2n1	KCNQ1 inh 10
COc1ccccc1OCC(=O)Nc1oc(-c2ccccc2)c(-c2ccccc2)c1C#N	KCNK3 block -9.4 (no result: KCNQ1 pot, hERG protect, KCNK9 inh, KCNQ1 inh, Kir21 inh)
O=C(Nc1ccc2c(c1)C(=O)OC2)c1ccccc1Cl	none
Cc1ccc2nc(/C(C#N)=C\c3ccc(N4CCOCC4)o3)[nH]c2c1	KCNQ1 inh 6
CCN1C(=O)[C@H]2[C@@H](c3ccc(-c4ccc(F)cc4)cc3)N[C@@](CC(C)C)(C(=O)OC)[C@H]2C1=O	none
CC[n+]1c(C)sc2sc3ccccc3c21	none (no result: KCNK3 block)
C/C(=N\NC(=O)C1COc2ccccc2O1)c1ccc(N2CCOCC2)cc1 (configuration not stated)	KCNQ1 pot 30, hERG protect 5.6
CC(C)(C)c1cc(CN(CCO)CCO)c(O)c(C(C)(C)C)c1	none
O=C(COC(=O)/C=C/c1ccc(F)cc1)NC1CC1	none (no result: KCNQ1 pot, hERG protect, KCNK9 inh, KCNQ1 inh, Kir21 inh)
CC1CN(Cc2ccccc2)c2ccccc2NC1=S (configuration not stated)	Kir21 inh -4.2
CCc1ccc(C(=O)Nc2cc(C)ccc2F)s1	none
Cc1ccc(C(=O)Nc2nc(=O)n(C(=O)C3CC3)s2)cc1	hERG protect 5.0
CC(CN1CCN(Cc2ccccc2)CC1)c1ccccc1 (configuration not stated)	none
O=C(O)CCSc1ncnc2sc(-c3ccccc3)cc12	KCNQ1 pot 14, hERG protect 6.6
CCn1c(=O)n(CC)c2cc(S(=O)(=O)N3CCc4ccccc43)ccc21	Kir21 inh -4.3
O=C(CCN1CCCC1)Nc1ccc(Br)cc1	none
CC(C)(C)c1nnc(NC(=O)c2cc(-c3ccccc3)nc3ccccc23)s1	KCNQ1 inh 6
COc1cccc(CNCCc2c[nH]c3ccccc23)c1OCc1ccc(F)cc1	Kir21 inh -12
CC(C)Cn1c(-c2cccs2)nc2ccccc21	Kir21 inh -4.5
COCCn1c(-c2ccc(OC)cc2)cnc1SCC(=O)Nc1ccc(OC)cc1OC	KCNQ1 inh 6
CCOC(=O)c1[nH]c2ccccc2c1NC(=O)C(C)(C)C	none
CN(C)c1ccc(/C=C(\C#N)C(=O)OCC(=O)N(C)C2CCS(=O)(=O)C2)cc1 (configuration not stated)	none (no result: KCNQ1 pot, hERG protect, KCNK9 inh, KCNQ1 inh, Kir21 inh)
O=C(COC(=O)COc1ccccc1Cl)Nc1ccccc1OC(F)F	hERG protect 4.9
CN1/C(=C\C(=O)CSc2nnc(NCc3ccccc3)s2)C(C)(C)c2ccccc21	Kir21 inh -9.7
O=C(NCc1nnc(SCc2ccc(F)cc2)n1-c1ccc(F)cc1)C12CC3CC(CC(C3)C1)C2	none
CC(C)c1ccccc1OCCCCN1CCCCC1	Kir21 inh -5.05
N#Cc1ccccc1NS(=O)(=O)c1cc2c3c(c1)CCC(=O)N3CCC2	KCNQ1 pot 8
CC1(C)CC(=O)C2=C(C1)Nc1ccccc1S2	none
CCn1c(=O)c2cc(C(=O)N(C)c3cc(C)ccc3OC)sc2c2ccccc21	KCNK9 inh -15.3
CCOC(=O)/C(=C\Nc1ccccc1C(F)(F)F)Sc1ncc(C(F)(F)F)cc1Cl	KCNQ1 inh 7
CCOC(=O)c1cnc2c(ccc3ccccc32)c1Cl	none
COC(=O)c1ccc(COC(=O)CCC(=O)c2cccs2)cc1	none
CN(C)CC1CCCCC1OC(=O)/C=C/c1ccccc1 (configuration not stated)	none
Clc1ccc(CONc2ncnc3nonc23)c(Cl)c1	KCNQ1 inh 7
Cc1cc(OCC(=O)NNC(=S)NC(=O)c2ccc(Br)o2)ccc1Cl	KCNQ1 pot 33
CCC12CN(C(=O)c3ccc(C)cc3)CC(CC)(CN(C(=O)c3ccc(C)cc3)C1)C2=O	none
O=C(O)c1cccc2c1C(=O)c1cc(Br)ccc1S2(=O)=O	none (no result: KCNQ1 pot, hERG protect, KCNK9 inh, KCNQ1 inh, Kir21 inh)
NC(=O)COc1ccc(/C=N\NC(=O)CC(=O)NCCc2ccccc2)cc1	none
Cc1ccc2nc(/C(C#N)=C\c3ccc([N+](=O)[O-])o3)[nH]c2c1	none
Cc1ccnc(NC(=O)CNC(=O)c2ccc3ccccc3c2)c1	none
Cc1ccc(-n2c(=S)[nH]c3sc4c(c3c2=O)CCC4)cc1	KCNQ1 pot 8
COc1cc2c(cc1OC)C1=CC(=O)C(=O)N1C(C)(C)C2	KCNQ1 inh 12
Cc1ccc2c(c1)c1c(n2CC(O)CNC2CCCCC2)CCCC1 (configuration not stated)	Kir21 inh -7.89
O=C(CC1SC(N2CCCC2)=NC1=O)Nc1ccc(C(=O)NCCOc2ccccc2F)cc1 (configuration not stated)	none (no result: KCNQ1 pot, hERG protect, KCNK9 inh, KCNQ1 inh, Kir21 inh)
CNC(=O)c1cccc(NC(=O)CCCNC(=O)c2ccc(Cl)cc2)c1	none
CCCCC(=O)Nc1nc(C)c(-c2csc(Nc3cc(OC)ccc3OC)n2)s1	KCNK9 inh -7.8
C=CCC(NCc1ccco1)c1ccc(OC)cc1OC (configuration not stated)	none (no result: KCNK3 block)
O=C(Cc1c[nH]c2ccccc12)NCC(=O)Nc1ccc(F)c(F)c1F	none (no result: KCNQ1 pot, hERG protect, KCNK9 inh, KCNQ1 inh, Kir21 inh)
Cc1cc(-c2nn(-c3ccccc3F)cc2CN2CCC(O)CC2)c(C)s1	none
Cc1cc(C)c2nc(N(CCCN(C)C)C(=O)C3=COCCO3)sc2c1	none
CC1CCN(CCC(=O)Nc2ccc(Br)cc2)CC1	Kir21 inh -4.9
Cc1ccc(N2C(=O)N(c3ccc(C)cc3)C3CS(=O)(=O)CC32)cc1 (configuration not stated)	none
COC(=O)c1cccnc1NC(=S)NC1CCCCC1	KCNQ1 pot 18
CC(C)(/C=N/O)/[N+]([O-])=C/c1ccccc1	KCNQ1 inh 7
O=C(N/N=C/c1ccccn1)c1sc2ccccc2c1Cl	KCNQ1 pot 17
O=[N+]([O-])c1ccccc1/C=C\C=N\N1CCN(c2ccccc2)CC1	none
